Test results taken from ChEMBL document CHEMBL1141803, “Floratheasaponins A-C, acylated oleanane-type triterpene oligoglycosides with anti-hyperlipidemic activities from flowers of the tea plant (Camellia sinensis)” (2005).

Columns and labels:
Assay type in all cases: functional
[1] = tested on: Mus musculus; experiment: Antihyperlipidemic activity in olive oil-treated ddY mouse assessed as serum triglyceride level at 250 mg/kg, po after 4 hrs
Outline: (§1)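 Male ddY mice (25-30 g) kept at 23 ± 2 °C on standard chow, fasted 24-26 h with free access to water, conscious. Test sample given orally; olive oil (5 mL/kg, p.o.) given 30 min later. Blood drawn from the infraorbital venous plexus 2, 4 and 6 h after olive oil. Serum TG measured enzymatically (triglyceride E test). Means ± SEM, n = 5-12 per group.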

[2] = tested on: Mus musculus; experiment: Antihyperlipidemic activity in olive oil-treated ddY mouse assessed as serum triglyceride level at 125 mg/kg, po after 6 hrs; outline: as §1
[3] = tested on: Mus musculus; experiment: Antihyperlipidemic activity in olive oil-treated ddY mouse assessed as serum triglyceride level at 125 mg/kg, po after 2 hrs; outline: as §1
[4] = tested on: Mus musculus; experiment: Antihyperlipidemic activity in olive oil-treated ddY mouse assessed as serum triglyceride level at 125 mg/kg, po after 4 hrs; outline: as §1
[5] = tested on: Mus musculus; experiment: Antihyperlipidemic activity in olive oil-treated ddY mouse assessed as serum triglyceride level at 500 mg/kg, po after 4 hrs; outline: as §1
[6] = tested on: Mus musculus; experiment: Antihyperlipidemic activity in olive oil-treated ddY mouse assessed as serum triglyceride level at 250 mg/kg, po after 6 hrs; outline: as §1
[7] = tested on: Mus musculus; experiment: Antihyperlipidemic activity in olive oil-treated ddY mouse assessed as serum triglyceride level at 500 mg/kg, po after 2 hrs; outline: as §1
[8] = tested on: Mus musculus; experiment: Antihyperlipidemic activity in olive oil-treated ddY mouse assessed as serum triglyceride level at 500 mg/kg, po after 6 hrs; outline: as §1
[9] = tested on: Mus musculus; experiment: Antihyperlipidemic activity in olive oil-treated ddY mouse assessed as serum triglyceride level at 250 mg/kg, po after 2 hrs; outline: as §1
[10] = tested on: Mus musculus; experiment: Antihyperlipidemic activity in olive oil-treated ddY mouse assessed as serum triglyceride level at 50 mg/kg, po after 6 hrs; outline: as §1
[11] = tested on: Mus musculus; experiment: Antihyperlipidemic activity in olive oil-treated ddY mouse assessed as serum triglyceride level at 100 mg/kg, po after 4 hrs; outline: as §1
[12] = tested on: Mus musculus; experiment: Antihyperlipidemic activity in olive oil-treated ddY mouse assessed as serum triglyceride level at 25 mg/kg, po after 4 hrs; outline: as §1
[13] = tested on: Mus musculus; experiment: Antihyperlipidemic activity in olive oil-treated ddY mouse assessed as serum triglyceride level at 100 mg/kg, po after 2 hrs; outline: as §1
[14] = tested on: Mus musculus; experiment: Antihyperlipidemic activity in olive oil-treated ddY mouse assessed as serum triglyceride level at 50 mg/kg, po after 2 hrs; outline: as §1
[15] = tested on: Mus musculus; experiment: Antihyperlipidemic activity in olive oil-treated ddY mouse assessed as serum triglyceride level at 50 mg/kg, po after 4 hrs; outline: as §1
[16] = tested on: Mus musculus; experiment: Antihyperlipidemic activity in olive oil-treated ddY mouse assessed as serum triglyceride level at 25 mg/kg, po after 6 hrs; outline: as §1
[17] = tested on: Mus musculus; experiment: Antihyperlipidemic activity in olive oil-treated ddY mouse assessed as serum triglyceride level at 25 mg/kg, po after 2 hrs; outline: as §1
[18] = tested on: Mus musculus; experiment: Antihyperlipidemic activity in olive oil-treated ddY mouse assessed as serum triglyceride level at 100 mg/kg, po after 6 hrs; outline: as §1
[19] = tested on: Mus musculus; experiment: Antihyperlipidemic activity in olive oil-treated ddY mouse assessed as serum triglyceride level at 12.5 mg/kg, po after 4 hrs; outline: as §1
[20] = tested on: Mus musculus; experiment: Antihyperlipidemic activity in olive oil-treated ddY mouse assessed as serum triglyceride level at 6.25 mg/kg, po after 6 hrs; outline: as §1
[21] = tested on: Mus musculus; experiment: Antihyperlipidemic activity in olive oil-treated ddY mouse assessed as serum triglyceride level at 12.5 mg/kg, po after 2 hrs; outline: as §1
[22] = tested on: Mus musculus; experiment: Antihyperlipidemic activity in olive oil-treated ddY mouse assessed as serum triglyceride level at 12.5 mg/kg, po after 6 hrs; outline: as §1
[23] = tested on: Mus musculus; experiment: Antihyperlipidemic activity in olive oil-treated ddY mouse assessed as serum triglyceride level at 6.25 mg/kg, po after 4 hrs; outline: as §1
[24] = tested on: Mus musculus; experiment: Antihyperlipidemic activity in olive oil-treated ddY mouse assessed as serum triglyceride level at 6.25 mg/kg, po after 2 hrs; outline: as §1

Question: How did the Activity [1] turn out when `CCOC(=O)C(C)(C)Oc1ccc(Cl)cc1` [CLOFIBRATE] was run?
Answer: The Activity was 340.5 mg/dL.

Question: What about the Activity [2] of the same compound?
Answer: The Activity was 333.4 mg/dL.

Question: What about the Activity [3] of the same compound?
Answer: The Activity was 377.5 mg/dL.

Question: What about the Activity [4] of the same compound?
Answer: The Activity was 295 mg/dL.

Question: What about the Activity [5] of the same compound?
Answer: The Activity was 239.7 mg/dL.

Question: What about the Activity [6] of the same compound?
Answer: Its Activity is 443.3 mg/dL.

Question: What about the Activity [7] of the same compound?
Answer: Its Activity is 318.2 mg/dL.

Question: And the Activity [8]?
Answer: The Activity was 373.5 mg/dL.

Question: And the Activity [9]?
Answer: Its Activity is 441.2 mg/dL.

Question: With `C/C=C\C(=O)O[C@H]1[C@H](OC(C)=O)[C@]2(CO)[C@H](O)C[C@]3(C)C(=CC[C@@H]4[C@@]5(C)CC[C@H](O[C@@H]6O[C@H](C(=O)O)[C@@H](O)[C@H](O[C@@H]7OC[C@H](O)[C@H](O)[C@H]7O[C@@H]7OC[C@@H](O)[C@H](O)[C@H]7O)[C@H]6O[C@@H]6O[C@H](CO)[C@H](O)[C@H](O)[C@H]6O)[C@@](C)(C=O)C5CC[C@]43C)[C@@H]2CC1(C)C` (stereo partly drawn) [THEASAPONIN E1] as the compound, how does the Activity [10] read?
Answer: Its Activity is 267.2 mg/dL.

Question: And the Activity [11]?
Answer: The Activity was 389.5 mg/dL.

Question: And the Activity [12]?
Answer: Its Activity is 430.7 mg/dL.

Question: What about the Activity [13] of the same compound?
Answer: The Activity was 342.3 mg/dL.

Question: What about the Activity [14] of the same compound?
Answer: Its Activity is 373.9 mg/dL.

Question: What about the Activity [15] of the same compound?
Answer: The Activity was 312.2 mg/dL.

Question: And the Activity [16]?
Answer: The Activity was 233.9 mg/dL.

Question: And the Activity [17]?
Answer: The Activity was 578.5 mg/dL.

Question: And the Activity [18]?
Answer: The Activity was 294.9 mg/dL.

Question: `C/C=C\C(=O)O[C@H]1[C@H](O)[C@]2(COC(C)=O)[C@H](O)C[C@]3(C)C(=CC[C@@H]4[C@@]5(C)CC[C@H](O[C@@H]6O[C@H](C(=O)O)[C@@H](O)[C@H](O[C@@H]7OC[C@H](O)[C@H](O)[C@H]7O[C@@H]7OC[C@@H](O)[C@H](O)[C@H]7O)[C@H]6O[C@@H]6O[C@H](CO)[C@H](O)[C@H](O)[C@H]6O)[C@@](C)(C=O)C5CC[C@]43C)[C@@H]2CC1(C)C` (stereo partly drawn) [THEASAPONIN E2] was tested. Which Activity [10] did it give?
Answer: Its Activity is 361.3 mg/dL.

Question: What about the Activity [11] of the same compound?
Answer: Its Activity is 507 mg/dL.

Question: And the Activity [13]?
Answer: Its Activity is 509.4 mg/dL.

Question: And the Activity [14]?
Answer: Its Activity is 552.9 mg/dL.

Question: And the Activity [15]?
Answer: Its Activity is 507.5 mg/dL.

Question: What about the Activity [18] of the same compound?
Answer: The Activity was 396.4 mg/dL.

Question: How did the Activity [10] turn out when `CC1(C)C[C@H]2C3=CC[C@@H]4[C@@]5(C)CC[C@H](O[C@@H]6O[C@H](C(=O)O)[C@@H](O)[C@H](O[C@@H]7OC[C@H](O)[C@H](O)[C@H]7O[C@@H]7OC[C@@H](O)[C@H](O)[C@H]7O)[C@H]6O[C@@H]6O[C@H](CO)[C@H](O)[C@H](O)[C@H]6O)[C@@](C)(C=O)C5CC[C@@]4(C)[C@]3(C)C[C@@H](O)[C@@]2(CO)[C@@H](O)[C@@H]1O` (stereo partly drawn) was run?
Answer: The Activity was 332.3 mg/dL.

Question: What about the Activity [11] of the same compound?
Answer: The Activity was 363.2 mg/dL.

Question: What about the Activity [13] of the same compound?
Answer: Its Activity is 440.8 mg/dL.

Question: What about the Activity [14] of the same compound?
Answer: The Activity was 468.7 mg/dL.

Question: And the Activity [15]?
Answer: Its Activity is 410.5 mg/dL.

Question: And the Activity [18]?
Answer: The Activity was 314.3 mg/dL.

Question: Which results are given for `C/C=C\C(=O)O[C@H]1[C@H](OC(C)=O)[C@]2(CO)[C@H](O)C[C@]3(C)C(=CC[C@@H]4[C@@]5(C)CC[C@H](O[C@@H]6O[C@H](C(=O)O)[C@@H](O)[C@H](O[C@@H]7OC[C@H](O)[C@H](O)[C@H]7O[C@@H]7OC[C@@H](O)[C@H](O)[C@H]7O)[C@H]6O[C@@H]6O[C@H](CO)[C@H](O)[C@H](O)[C@H]6O)C(C)(C)C5CC[C@]43C)[C@@H]2CC1(C)C` (stereo partly drawn) [FLORATHEASAPONIN A]?
Answer: Activity [10]: 256.8 mg/dL; Activity [11]: 242 mg/dL; Activity [12]: 251.8 mg/dL; Activity [13]: 158.3 mg/dL; Activity [14]: 387.4 mg/dL; Activity [15]: 392.9 mg/dL; Activity [16]: 135.7 mg/dL; Activity [17]: 411 mg/dL; Activity [18]: 322.3 mg/dL

Question: How did the Activity [19] turn out when `CCCCCCCCCCC[C@@H](C[C@@H]1OC(=O)[C@H]1CCCCCC)OC(=O)[C@H](CC(C)C)NC=O` [ORLISTAT] was run?
Answer: The Activity was 176 mg/dL.

Question: What about the Activity [12] of the same compound?
Answer: The Activity was 132.2 mg/dL.

Question: And the Activity [20]?
Answer: The Activity was 155.6 mg/dL.

Question: What about the Activity [21] of the same compound?
Answer: Its Activity is 187.9 mg/dL.

Question: And the Activity [22]?
Answer: The Activity was 189.7 mg/dL.

Question: What about the Activity [23] of the same compound?
Answer: The Activity was 179.3 mg/dL.

Question: What about the Activity [24] of the same compound?
Answer: The Activity was 266.4 mg/dL.

Question: And the Activity [16]?
Answer: Its Activity is 140.1 mg/dL.

Question: And the Activity [17]?
Answer: Its Activity is 158.9 mg/dL.
